What was measured:
[1] = biological target: T1, Ryanodine receptor 1 (Oryctolagus cuniculus, UniProt P11716)
[2] = Toxicity in ip dosed Mus musculus Swiss-Webster (mouse) assessed as mortality measured after 24 hr; assay type: organism-based; settings: in vivo
[3] = test system: Musca domestica; experiment: Toxicity against SCR-susceptible Musca domestica (house fly) assessed as immobility compound administered by intrathoracic injection 2 hr after piperonyl butoxide treatment measured 4 hr post compound treatment; assay type: functional
Method in brief: (§1)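 Houseflies first received 7.5 μg piperonyl butoxide in 0.5 μL acetone topically on the abdomen. After 2 h they were given the test compound by intrathoracic injection in 1 μL of 50% aqueous ethanol. Flies immobilised at 4 h were scored, and KD50 came from log dose–probit plots. Two independent experiments were run, each with 10 flies per dose and 1.5–2-fold dose spacing.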

[4] = biological target: T1, Ryanodine receptor 1; experiment: Ratio of compound IC50 to ryanodine IC50 for Ca2+-ryanodine receptor in Oryctolagus cuniculus (rabbit) skeletal muscle sarcoplasmic reticulum after 80 min by competitive inhibition assay; assay type: ADME
Method in brief: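 Rabbit fast skeletal muscle heavy SR (terminal cisternae) receptor, solubilised with 1 M NaCl, 1 mg CHAPS/mg protein and 40 mM Tris/maleate pH 7.1. […] Incubation was 80 min at 37°C, then GF/C filtration. IC50 came from Hill regression.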

[5] = test system: Musca domestica; experiment: Ratio of compound KD50 to ryanodine KD50 for SCR-susceptible Musca domestica (house fly) assessed as immobility compound administered by intrathoracic injection 2 hr after piperonyl butoxide treatment measured 4 hr post compound treatment; assay type: functional
Method in brief: as §1

[6] = test system: Musca domestica; experiment: Toxicity against SCR-susceptible Musca domestica (house fly) assessed as immobility compound administered by intrathoracic injection measured 4 hr post compound treatment; assay type: functional
Method in brief: (§2)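 Houseflies without piperonyl butoxide pretreatment received ryanoid by intrathoracic injection in 50% aqueous ethanol. Knockdown (immobility) was scored 4 h after treatment, and KD50 came from log dose–probit plots. Two independent experiments were run, each with 10 flies per dose and 1.5–2-fold dose spacing.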

[7] = test system: Mus musculus; experiment: Ratio of compound LC50 to ryanodine LC50 for ip dosed Mus musculus Swiss-Webster (mouse) assessed as mortality measured after 24 hr; assay type: ADME, organism-based; settings: in vivo
[8] = test system: Musca domestica; experiment: Ratio of compound KD50 to ryanodine KD50 for SCR-susceptible Musca domestica (house fly) assessed as immobility compound administered by intrathoracic injection measured 4 hr post compound treatment; assay type: ADME, organism-based; settings: in vivo, other
Method in brief: as §2

[9] = test system: Musca domestica; experiment: Drug metabolism in SCR-susceptible Musca domestica (house fly) assessed as unidentified metabolite intermediate Rf in exctreta at 160 ug/g after 4 hr by TLC method; assay type: ADME, organism-based; settings: in vivo
[10] = test system: Musca domestica; experiment: Drug metabolism in SCR-susceptible Musca domestica (house fly) assessed as unidentified metabolite intermediate Rf in exctreta at 160 ug/g after 1 hr by TLC method; assay type: ADME, organism-based; settings: in vivo
Method in brief: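 Excreta were extracted with MeOH, then run on TLC on 0.20-mm silica gel in 15% MeOH/CHCl3. Metabolites were detected by liquid scintillation counting.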

T1 sequence (P11716 whole entry): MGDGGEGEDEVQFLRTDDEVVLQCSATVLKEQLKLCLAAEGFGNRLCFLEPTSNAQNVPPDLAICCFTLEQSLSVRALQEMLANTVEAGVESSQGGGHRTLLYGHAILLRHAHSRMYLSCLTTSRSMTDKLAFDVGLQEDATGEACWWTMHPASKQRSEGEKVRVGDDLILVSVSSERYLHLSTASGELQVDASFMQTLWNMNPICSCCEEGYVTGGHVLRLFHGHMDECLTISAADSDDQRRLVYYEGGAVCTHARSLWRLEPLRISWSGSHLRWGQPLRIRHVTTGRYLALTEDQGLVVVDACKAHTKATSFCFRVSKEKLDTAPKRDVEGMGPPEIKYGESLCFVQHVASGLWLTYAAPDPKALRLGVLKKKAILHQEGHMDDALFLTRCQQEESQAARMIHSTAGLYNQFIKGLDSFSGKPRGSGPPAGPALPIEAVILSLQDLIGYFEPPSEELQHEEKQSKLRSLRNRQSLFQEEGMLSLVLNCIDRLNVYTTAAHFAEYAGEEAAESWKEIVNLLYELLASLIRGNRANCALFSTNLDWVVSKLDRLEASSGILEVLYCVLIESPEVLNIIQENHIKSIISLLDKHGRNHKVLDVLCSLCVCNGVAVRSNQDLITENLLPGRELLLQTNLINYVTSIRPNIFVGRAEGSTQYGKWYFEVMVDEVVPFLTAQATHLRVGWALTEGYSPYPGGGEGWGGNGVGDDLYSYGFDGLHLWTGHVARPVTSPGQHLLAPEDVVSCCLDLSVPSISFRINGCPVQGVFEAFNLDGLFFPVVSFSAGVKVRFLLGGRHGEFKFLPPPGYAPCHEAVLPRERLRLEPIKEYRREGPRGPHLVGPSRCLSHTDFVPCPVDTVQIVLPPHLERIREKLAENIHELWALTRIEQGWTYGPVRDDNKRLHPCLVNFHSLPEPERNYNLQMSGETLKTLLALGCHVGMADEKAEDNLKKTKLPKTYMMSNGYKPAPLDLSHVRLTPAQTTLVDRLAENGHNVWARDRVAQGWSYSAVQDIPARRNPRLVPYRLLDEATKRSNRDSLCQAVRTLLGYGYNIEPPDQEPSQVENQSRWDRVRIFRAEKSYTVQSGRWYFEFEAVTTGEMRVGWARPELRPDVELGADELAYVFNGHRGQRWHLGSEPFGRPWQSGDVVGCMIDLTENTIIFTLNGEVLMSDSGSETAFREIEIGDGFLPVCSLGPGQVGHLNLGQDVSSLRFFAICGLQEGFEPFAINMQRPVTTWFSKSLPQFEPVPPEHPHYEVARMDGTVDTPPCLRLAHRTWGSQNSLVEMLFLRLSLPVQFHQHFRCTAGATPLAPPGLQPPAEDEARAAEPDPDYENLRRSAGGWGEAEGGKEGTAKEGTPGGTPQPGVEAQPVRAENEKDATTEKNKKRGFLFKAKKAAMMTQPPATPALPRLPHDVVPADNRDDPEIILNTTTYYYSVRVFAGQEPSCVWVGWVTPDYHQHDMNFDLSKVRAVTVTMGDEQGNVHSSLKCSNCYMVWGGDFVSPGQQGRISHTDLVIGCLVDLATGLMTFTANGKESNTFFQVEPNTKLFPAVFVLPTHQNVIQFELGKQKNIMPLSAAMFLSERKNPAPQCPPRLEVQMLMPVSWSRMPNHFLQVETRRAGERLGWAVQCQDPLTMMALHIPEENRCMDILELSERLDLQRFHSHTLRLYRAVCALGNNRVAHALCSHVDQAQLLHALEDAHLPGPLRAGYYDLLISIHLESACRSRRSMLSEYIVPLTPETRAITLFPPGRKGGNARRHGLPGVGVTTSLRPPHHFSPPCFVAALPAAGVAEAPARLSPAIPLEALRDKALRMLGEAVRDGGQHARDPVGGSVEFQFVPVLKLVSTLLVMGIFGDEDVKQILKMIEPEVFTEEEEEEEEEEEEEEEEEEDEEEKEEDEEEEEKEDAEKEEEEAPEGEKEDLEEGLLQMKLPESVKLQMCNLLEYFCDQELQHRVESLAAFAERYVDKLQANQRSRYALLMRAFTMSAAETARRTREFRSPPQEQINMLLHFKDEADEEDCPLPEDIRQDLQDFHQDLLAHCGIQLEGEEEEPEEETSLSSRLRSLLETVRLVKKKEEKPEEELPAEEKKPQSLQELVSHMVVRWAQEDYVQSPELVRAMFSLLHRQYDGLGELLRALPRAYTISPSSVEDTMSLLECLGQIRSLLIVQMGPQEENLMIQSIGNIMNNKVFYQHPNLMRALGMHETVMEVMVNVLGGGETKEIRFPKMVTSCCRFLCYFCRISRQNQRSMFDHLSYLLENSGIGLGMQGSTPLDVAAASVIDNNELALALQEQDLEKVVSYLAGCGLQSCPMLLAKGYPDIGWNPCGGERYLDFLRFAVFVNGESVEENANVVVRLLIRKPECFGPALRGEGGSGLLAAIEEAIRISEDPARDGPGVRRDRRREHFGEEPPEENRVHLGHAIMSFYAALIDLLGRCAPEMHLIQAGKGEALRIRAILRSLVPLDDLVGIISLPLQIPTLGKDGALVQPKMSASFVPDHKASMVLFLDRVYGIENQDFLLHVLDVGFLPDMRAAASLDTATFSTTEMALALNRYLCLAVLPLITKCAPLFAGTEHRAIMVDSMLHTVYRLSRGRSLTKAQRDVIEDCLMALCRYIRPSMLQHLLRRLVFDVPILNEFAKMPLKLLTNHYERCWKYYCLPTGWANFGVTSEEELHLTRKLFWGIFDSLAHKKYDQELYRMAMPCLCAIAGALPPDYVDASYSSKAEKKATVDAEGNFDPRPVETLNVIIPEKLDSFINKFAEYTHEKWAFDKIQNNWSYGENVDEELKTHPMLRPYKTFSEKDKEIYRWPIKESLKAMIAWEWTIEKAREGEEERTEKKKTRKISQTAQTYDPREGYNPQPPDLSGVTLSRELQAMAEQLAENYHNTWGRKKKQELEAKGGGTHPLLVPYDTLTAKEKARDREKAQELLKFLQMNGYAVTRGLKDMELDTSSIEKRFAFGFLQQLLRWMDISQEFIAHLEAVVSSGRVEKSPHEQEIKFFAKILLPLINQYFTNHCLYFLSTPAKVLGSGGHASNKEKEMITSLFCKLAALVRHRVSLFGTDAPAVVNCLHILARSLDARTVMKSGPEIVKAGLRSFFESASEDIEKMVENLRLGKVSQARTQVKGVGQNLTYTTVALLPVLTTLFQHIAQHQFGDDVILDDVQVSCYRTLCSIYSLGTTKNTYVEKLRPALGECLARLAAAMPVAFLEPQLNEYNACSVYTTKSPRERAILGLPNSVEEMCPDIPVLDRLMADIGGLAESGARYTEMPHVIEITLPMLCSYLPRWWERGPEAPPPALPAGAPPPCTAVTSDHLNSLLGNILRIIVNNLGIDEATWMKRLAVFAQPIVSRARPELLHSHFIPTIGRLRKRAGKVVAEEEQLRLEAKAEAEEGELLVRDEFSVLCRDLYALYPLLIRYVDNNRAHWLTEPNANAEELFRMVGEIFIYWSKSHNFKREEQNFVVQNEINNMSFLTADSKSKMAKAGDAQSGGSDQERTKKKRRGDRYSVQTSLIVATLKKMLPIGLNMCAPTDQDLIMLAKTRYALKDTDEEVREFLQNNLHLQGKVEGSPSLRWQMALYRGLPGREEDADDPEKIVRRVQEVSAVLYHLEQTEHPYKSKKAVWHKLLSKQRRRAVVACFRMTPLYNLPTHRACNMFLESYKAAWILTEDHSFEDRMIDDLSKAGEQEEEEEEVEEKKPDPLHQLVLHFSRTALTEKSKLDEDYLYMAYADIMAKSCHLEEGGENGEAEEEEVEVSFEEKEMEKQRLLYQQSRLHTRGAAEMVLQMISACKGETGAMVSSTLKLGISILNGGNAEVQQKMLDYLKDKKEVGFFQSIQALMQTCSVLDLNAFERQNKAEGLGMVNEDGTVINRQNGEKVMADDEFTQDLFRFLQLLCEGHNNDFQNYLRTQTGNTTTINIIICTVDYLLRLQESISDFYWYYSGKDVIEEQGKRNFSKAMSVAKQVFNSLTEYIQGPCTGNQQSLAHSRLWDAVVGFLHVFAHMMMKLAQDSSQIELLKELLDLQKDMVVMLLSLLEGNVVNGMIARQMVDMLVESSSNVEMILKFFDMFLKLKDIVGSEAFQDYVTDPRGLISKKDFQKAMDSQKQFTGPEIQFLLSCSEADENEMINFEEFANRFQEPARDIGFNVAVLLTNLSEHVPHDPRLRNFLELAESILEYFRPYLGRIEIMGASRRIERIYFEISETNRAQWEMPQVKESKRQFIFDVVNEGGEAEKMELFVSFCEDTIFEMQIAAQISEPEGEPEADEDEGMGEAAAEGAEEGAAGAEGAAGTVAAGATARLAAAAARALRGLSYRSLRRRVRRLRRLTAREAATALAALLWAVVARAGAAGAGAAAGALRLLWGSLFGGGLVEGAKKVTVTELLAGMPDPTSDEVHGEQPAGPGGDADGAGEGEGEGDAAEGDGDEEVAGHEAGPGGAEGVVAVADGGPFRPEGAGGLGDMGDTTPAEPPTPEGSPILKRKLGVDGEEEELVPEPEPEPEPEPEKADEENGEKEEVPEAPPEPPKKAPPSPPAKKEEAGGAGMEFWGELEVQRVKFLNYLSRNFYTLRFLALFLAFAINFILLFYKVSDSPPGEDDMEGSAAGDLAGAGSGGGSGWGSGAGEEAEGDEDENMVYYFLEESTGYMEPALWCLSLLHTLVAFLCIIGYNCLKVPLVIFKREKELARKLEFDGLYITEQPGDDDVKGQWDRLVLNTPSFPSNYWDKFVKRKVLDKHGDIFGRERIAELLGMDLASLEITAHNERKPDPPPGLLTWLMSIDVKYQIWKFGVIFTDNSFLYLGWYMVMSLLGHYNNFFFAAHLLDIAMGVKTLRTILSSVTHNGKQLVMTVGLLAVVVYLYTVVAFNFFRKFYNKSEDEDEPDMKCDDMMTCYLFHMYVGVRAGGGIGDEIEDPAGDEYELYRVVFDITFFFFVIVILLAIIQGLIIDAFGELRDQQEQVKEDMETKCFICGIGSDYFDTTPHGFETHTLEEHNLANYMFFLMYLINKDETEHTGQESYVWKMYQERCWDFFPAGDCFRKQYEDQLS

SMILES | IC50 [1] [nM] | LD50 at 24 h [2] [mg/kg] | KD50 [3] [µg/g] | further results
CC1=C(C(C)C)[C@@H](OC(=O)c2ccc[nH]2)[C@@]2(O)[C@@]3(C)CC(=O)O[C@@]4([C@H](O)[C@@H](C)CC[C@]34O)[C@@]12O [ANHYDRORYANODINE] | > 10000 | > 20 | – | –
CC(C)[C@@]1(O)[C@@H](OC(=O)c2ccc[nH]2)[C@@]2(O)[C@@]3(C)C[C@]4(O)O[C@@]5([C@H](O)[C@H](C)CC[C@]35O)[C@@]2(O)[C@]14C [EPIRYANODINE] | – | 0.47 | – | –
CC(C)[C@@]1(O)[C@@H](OC(=O)c2cccn2Cc2ccccc2)[C@@]2(O)[C@@]3(C)C[C@]4(O)O[C@@]5([C@H](O)[C@@H](C)CC[C@]35O)[C@@]2(O)[C@]14C [N-BENZYLRYANODINE] | 310 | 6.3 | – | –
CCCCn1cccc1C(=O)O[C@H]1[C@@]2(O)[C@@]3(C)C[C@]4(O)O[C@@]5([C@H](O)[C@@H](C)CC[C@]35O)[C@@]2(O)[C@]4(C)[C@@]1(O)C(C)C [N-BUTYLRYANODINE] | 860 | – | – | –
CC(C)[C@@]1(O)[C@@H](OC(=O)c2ccc[nH]2)[C@@]2(O)[C@@]3(C)C[C@]4(O)O[C@@]5([C@H](O)C6(CC[C@]35O)CO6)[C@@]2(O)[C@]14C (stereo not given in full) [9,21-EPOXYRYANODINE] | 140 | 1.5 | 0.3 | –
C=C1CC[C@]2(O)[C@]3(C)C[C@]4(O)O[C@@]2([C@@H]1O)[C@]1(O)[C@@]3(O)[C@H](O)[C@](O)(C(C)C)[C@@]14C [DIDEHYDRORYANODOL] | 10000 | > 20 | 0.36 | –
CC(C)[C@@]1(O)[C@@H](OC(=O)c2[nH]c(Br)c(Br)c2Br)[C@@]2(O)[C@@]3(C)C[C@]4(O)O[C@@]5([C@H](O)[C@@H](C)CC[C@]35O)[C@@]2(O)[C@]14C [24,25,26-TRIBROMORYANODINE] | > 10000 | > 20 | – | –
CO[C@@]12C[C@@]3(C)[C@@]4(OC)CC[C@H](C)[C@@H](O)[C@]4(O1)[C@]1(O)[C@@]3(O)[C@H](OC(=O)c3cccn3C)[C@](O)(C(C)C)[C@]21C | 1300 | – | 12 | –
CC(C)[C@@]1(O)[C@@H](OC(=O)c2ccc[nH]2)[C@@]2(O)[C@@]3(C)C[C@]4(O)O[C@@]5(C(=O)[C@@H](C)CC[C@]35O)[C@@]2(O)[C@]14C [10-KETORYANODINE] | 100 | 0.55 | >20 | –
CC(C)[C@@]1(O)[C@@H](OC(=O)c2ccc[nH]2)[C@@]2(O)[C@@]3(C)C[C@]4(O)O[C@@]5([C@H](O)[C@](O)(CO)CC[C@]35O)[C@@]2(O)[C@]14C [9,21-DIHYDROXYRYANODINE] | 4900 | – | 10 | –
CO[C@@]12C[C@@]3(C)[C@@]4(O)CC[C@H](C)[C@@H](O)[C@]4(O1)[C@]1(O)[C@@]3(OC)[C@H](OC(=O)c3cccn3C)[C@](O)(C(C)C)[C@]21C | 4500 | > 20 | >20 | –
CC(=O)O[C@@H]1[C@@H](C)CC[C@]2(O)[C@]3(C)C[C@]4(O)O[C@]12[C@]1(O)[C@@]3(O)[C@H](OC(=O)c2ccc[nH]2)[C@](O)(C(C)C)[C@@]14C [10-ACETYLRYANODINE] | 140 | – | 0.5 | –
CO[C@@]12C[C@@]3(C)[C@@]4(O)CC[C@H](C)[C@@H](O)[C@]4(O1)[C@]1(O)[C@@]3(O)[C@H](OC(=O)c3cccn3C)[C@](O)(C(C)C)[C@]21C | 280 | 17 | >20 | –
CC(CO)[C@@]1(O)[C@@H](OC(=O)c2ccc[nH]2)[C@@]2(O)[C@@]3(C)C[C@]4(O)O[C@@]5([C@H](O)[C@@H](C)CC[C@]35O)[C@@]2(O)[C@]14C (stereo not given in full) [18-HYDROXYRYANODINE] | 88 | 0.9 | – | –
CC1=CC[C@]2(O)[C@]3(C)C[C@]4(O)O[C@@]2(C1=O)[C@]1(O)[C@@]3(O)[C@H](OC(=O)c2ccc[nH]2)[C@](O)(C(C)C)[C@@]14C | 7300 | > 5 | – | –
C=C1CC[C@]2(O)[C@]3(C)C[C@]4(O)O[C@@]2([C@@H]1O)[C@]1(O)[C@@]3(O)[C@H](OC(=O)c2ccc[nH]2)[C@](O)(C(C)C)[C@@]14C [DEHYDRORYANODINE] | 13 | 0.1 | 0.03 | –
CO[C@@H]1[C@@H](C)CC[C@]2(O)[C@]3(C)C[C@]4(OC)O[C@]12[C@]1(O)[C@@]3(OC)[C@H](OC(=O)c2cccn2C)[C@](O)(C(C)C)[C@]41C | > 10000 | > 20 | >20 | –
CC(C)[C@@]1(O)[C@@H](O)[C@@]2(O)[C@@]3(C)C[C@]4(O)O[C@@]5([C@H](O)[C@@H](C)CC[C@]35O)[C@@]2(O)[C@]14C [RYANODOL] | 35000 | > 20 | 0.34 | Ratio IC50 [4]: 3500; Ratio [5]: 3.6; KD50 [6]: 1.1 µg/g; Ratio [7]: > 200; Ratio [8]: 0.8
CC(C)[C@@]1(O)[C@@H](OC(=O)c2cc[nH]c2)[C@@]2(O)[C@]3(C)C[C@@]4(O)O[C@@]5([C@H](O)[C@@H](C)CC[C@]35O)[C@@]2(O)[C@@]41C [RYANODINE] | – | – | – | Drug metabolism [9]: Active; Drug metabolism [10]: Active
CC(C)[C@@]1(O)[C@@H](OC(=O)c2ccc[nH]2)[C@@]2(O)[C@@]3(C)C[C@]4(O)O[C@@]5([C@H](O)[C@@H](C)CC[C@]35O)[C@@]2(O)[C@@]14C [RYANODINE] | – | 0.1 | – | –

From ChEMBL document CHEMBL3045240 (J Med Chem, 1987)
